SR-BI HDL uptake: blocks mouse SR-BI lipid uptake from DiI-HDL. inhibition, % at 12.5 µM. ldlA[mSR-BI] CHO cells, DiI-HDL uptake fluorescence, 3 h. AID 488896. Q61009. actives 0.96% (n = 320,000);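 active means mean replicate inhibition of at least 70% and a set share of replicates each scoring 70 or more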
Target sequence (Q61009 whole entry, looked up): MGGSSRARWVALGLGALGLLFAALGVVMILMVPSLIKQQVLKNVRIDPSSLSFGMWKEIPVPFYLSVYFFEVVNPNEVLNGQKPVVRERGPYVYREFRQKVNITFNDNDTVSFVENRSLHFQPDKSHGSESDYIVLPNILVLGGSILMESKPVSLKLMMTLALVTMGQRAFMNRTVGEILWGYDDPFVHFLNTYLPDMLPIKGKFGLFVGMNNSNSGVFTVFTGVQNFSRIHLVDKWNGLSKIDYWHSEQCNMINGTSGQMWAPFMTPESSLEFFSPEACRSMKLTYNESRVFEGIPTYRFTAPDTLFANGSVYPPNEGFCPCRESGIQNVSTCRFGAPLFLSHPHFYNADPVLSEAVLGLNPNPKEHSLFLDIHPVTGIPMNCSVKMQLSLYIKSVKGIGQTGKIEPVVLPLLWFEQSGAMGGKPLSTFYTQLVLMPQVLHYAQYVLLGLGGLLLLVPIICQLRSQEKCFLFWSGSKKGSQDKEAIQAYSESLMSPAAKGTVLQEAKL
CR mimetic SO: yeast age-related superoxide inhibition as caloric restriction mimetic; S. cerevisiae aged cells, superoxide DHE fluorescence; stronger effect = lower value; superoxide response (% of plate mean), % at 10 µM; actives 0.18% (n = 330,000); AID 2690;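 active means superoxide response under a set limit, about three screen SD below normal, cut at about 65% in these data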;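 further: yeast aged for seven days with compound at 30 °C before DHE staining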
Hep lipid drop: hepatic lipid droplet formation modulation. AML12 mouse hepatocytes, oleate lipid droplets, BODIPY imaging. inhibition, % at 6.5 µM. actives 0.4% (n = 240,000). AID 1656;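 active means lipid droplet intensity inhibited by at least 50%, with more than 500 cells counted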
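System: AML12 hepatocytes (mouse). Probe or stimulus: oleic acid at 100 µM to induce lipid droplet formation. Times: overnight treatment with compound plus oleate. Detection: Image-based BODIPY and DAPI two-channel analysis. Evaluation: percent inhibition of filter-corrected integrated lipid droplet intensity per well.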
AHR activator: activates the human aryl hydrocarbon receptor | P35869 | AHR-responsive luciferase reporter cells, luminescence | activation, % at 5 µM | actives 2.5% (n = 320,000); in the data active means activation above about 47%
SMARCA2 act: SMARCA2 function activation, primary screen | MG213 cells, MMTV-luciferase reporter, dexamethasone, overnight | activation, % at 9.1 µM | actives 1% (n = 370,000); in the data active means activation above about 7.8%
SR-BI uptake up: activators of SR-BI mediated HDL lipid uptake | CHO ldlA[mSR-BI] cells, DiI-HDL uptake fluorescence, 3 h; 100 = double the neutral-control signal | activation, % at 12.5 µM | actives 0.096% (n = 320,000);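 active means mean replicate activation of at least 60% and every replicate at or above 60%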
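system = CHO ldlA[mSR-BI] cells, LDL receptor-null, SR-BI overexpressing | medium = Ham's F12 with 0.5% BSA, HEPES 25 mM, pH 7.4 | probe or stimulus = DiI-HDL 10 µg/mL | compound dosing = single-point compound dose | incubation = compound exposure 3 h, 37 °C | technique = DiI fluorescence, bottom read | read-out = cell-associated DiI fluorescence as measure of HDL uptake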
SMARCA2 act conf: SMARCA2 activation, confirmation screen. shares compounds with SMARCA2 act. MG213 cells, MMTV-luciferase with dexamethasone, luminescence, overnight; MG213 cells expressing E1A, Rb sequestered; DMSO wells 0%, reference activator 100%. activation, % at 9.1 µM. actives 30% (n = 3,500). AID 652260;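 active means activation above its plate's cutoff, the mean activation of tested wells plus 3 SD, cut at about 7.9% in these data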
GAL4-VP16 Luc: activates GAL4-VP16 luciferase, flagging SMARCA2 activator hits | activation, % at 9.1 µM | HEK293 GAL4-VP16 pG5luc reporter, luciferase luminescence; scaled: DMSO wells 0%, SAHA wells 100% | actives 41% (n = 3,500) | shares compounds with SMARCA2 act;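 active means activation above the solvent-only control well mean plus 3 SD, averaged across control plates, cut at about 5.2% in these data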
Large screens that a line does not name were inactive (follow-up assays come after a bar, where shown); ! = not active in a repeat. Shown are actives, neighbours in structure and some others; about 4.3% of the full set was active somewhere.

O=C(CC1NCCNC1=O)Nc1ccccc1 (stereo unspecified)	none
CNS(=O)(=O)c1ccc(NC(=S)Nc2ccc3c(c2)OCO3)cc1	SMARCA2 act 9.0 | SMARCA2 act conf inactive | GAL4-VP16 Luc inactive
CC1CCCCN1CCNC(=O)c1cc2c(-c3ccccc3F)nn(C)c2s1 (stereo unspecified)	none (no result: Hep lipid drop)
O=C(NC1CCCC1)C(c1ccc(F)cc1)N1CCC(O)(c2ccc(Cl)cc2)CC1 (stereo unspecified)	SMARCA2 act 13 (no result: SR-BI HDL uptake, CR mimetic SO, Hep lipid drop, AHR activator, SR-BI uptake up) | SMARCA2 act conf inactive | GAL4-VP16 Luc inactive
O=C(N/N=C/c1ccncc1)c1cccc(NC(=O)c2ccc(Cl)cc2)c1	none
COc1ccc(CNc2nc3ccccc3n2C)c(O)c1	SMARCA2 act 8.1 (no result: SR-BI HDL uptake, SR-BI uptake up) | SMARCA2 act conf 9.3 | GAL4-VP16 Luc 7.3
COc1ccc2c(c1)CCCN2C(=O)C1CCCN(S(=O)(=O)c2ccc(C(C)(C)C)cc2)C1 (stereo unspecified)	none (no result: SR-BI HDL uptake, CR mimetic SO, Hep lipid drop, AHR activator, SR-BI uptake up)
COc1ccc(OCc2cc(C(=O)NC(C)c3csc(C)n3)no2)c(Cl)c1 (stereo unspecified)	SMARCA2 act 9.8 | SMARCA2 act conf inactive | GAL4-VP16 Luc 6.0
C#CCNC(=O)C[C@H]1C(=O)N(Cc2ccc(OC)cc2)C2=CCCC[C@@]21C(=O)OCC	none (no result: SR-BI HDL uptake, CR mimetic SO, Hep lipid drop, AHR activator, SR-BI uptake up)
COC(=O)[C@]12C[C@H](CC(=O)N3CCSCC3)C(=O)N(Cc3ccc4c(c3)OCO4)C1=C[C@H](COCc1ccccc1)O[C@@H]2C	none (no result: SR-BI HDL uptake, CR mimetic SO, Hep lipid drop, AHR activator, SR-BI uptake up)
COC(=O)c1ccc2nc(-c3cccc(Cl)c3)c(Cc3cccc(F)c3)n2c1	SMARCA2 act 11 (no result: SR-BI HDL uptake, CR mimetic SO, Hep lipid drop, AHR activator, SR-BI uptake up) | SMARCA2 act conf inactive | GAL4-VP16 Luc inactive
Nc1nc2ccc(Cl)cc2[nH]1	none (no result: CR mimetic SO, Hep lipid drop, AHR activator)
O=C1COc2ccccc2C(c2nnnn2Cc2ccccc2)N1Cc1cccs1 (stereo unspecified)	none (no result: SR-BI HDL uptake, CR mimetic SO, Hep lipid drop, AHR activator, SR-BI uptake up)
c1ccc2c(c1)oc1c(Nc3ccc4c(c3)OCO4)ncnc12	none (no result: Hep lipid drop)
CCn1c(SCC(N)=O)nc2ccccc2c1=O	SMARCA2 act 8.0 (no result: Hep lipid drop) | SMARCA2 act conf inactive | GAL4-VP16 Luc inactive
C#CCNC(=O)C[C@@H]1C[C@@](CCC(=O)OCC)(C(=O)OCC)C2=CCCCN2C1=O	none (no result: SR-BI HDL uptake, CR mimetic SO, Hep lipid drop, AHR activator, SR-BI uptake up)
COc1ccc(C(=O)NC(=S)NCC2CCCO2)cc1 (stereo unspecified)	SMARCA2 act 11 | SMARCA2 act conf inactive | GAL4-VP16 Luc inactive
CC[C@H](C)C(=O)O[C@H]1C[C@@H](C)C=C2C=C[C@H](C)[C@H](CC[C@@H]3C[C@@H](O)CC(=O)O3)[C@H]21	SMARCA2 act 8.2! | SMARCA2 act conf inactive | GAL4-VP16 Luc inactive
CCC(=O)Nc1ccc2c(c1)ncn2-c1ccc(C)cc1	SMARCA2 act 8.6 | SMARCA2 act conf inactive | GAL4-VP16 Luc 8.7
Cc1cc(NC(=O)CSc2nnc(C3CC3)n2Cc2ccccc2)no1	none
OCCCNc1c2ccccc2nc2ccccc12	SMARCA2 act 19 (no result: Hep lipid drop) | SMARCA2 act conf 145 | GAL4-VP16 Luc inactive
Cc1cc(C)nc(NC(=NCCc2c[nH]c3ccccc23)NC(=O)Nc2ccc(Cl)c(Cl)c2)n1	none
COc1ccc(OCC2CN(Cc3ccccc3)S(=O)(=O)CCO2)cc1 (stereo unspecified)	none (no result: SR-BI HDL uptake, CR mimetic SO, Hep lipid drop, AHR activator, SR-BI uptake up)
COC(=O)c1cc2c(c3c4ccccc4n(S(=O)(=O)c4ccc(C)cc4)c13)C(=O)N(CC(C)C)C2	none (no result: SR-BI HDL uptake, CR mimetic SO, Hep lipid drop, AHR activator, SR-BI uptake up)
O=c1c2c(nc3cc(-c4ccc(Cl)cc4)[nH]n13)CCS2	SMARCA2 act 13 | SMARCA2 act conf 8.6 | GAL4-VP16 Luc 7.6
CCC(=O)Nc1ccc2c(c1)ncn2-c1ccc(OC)cc1	none
Cc1nc(N2CCC(C)CC2)c2c(C)c(C(=O)Nc3ccc4c(c3)OCCO4)sc2n1	none
Cc1cc2cc3c(cc2nc1SCC(=O)N1CCOCC1)OCO3	SMARCA2 act 8.4 (no result: SR-BI HDL uptake, SR-BI uptake up) | SMARCA2 act conf inactive | GAL4-VP16 Luc inactive
O=c1c2c(nc3cc(-c4cccc(F)c4)[nH]n13)CCC2	SMARCA2 act 12 | SMARCA2 act conf 8.0 | GAL4-VP16 Luc 12
O=C(O)c1ccccc1C1Nc2ccccc2C(=O)N1CCCN1CCOCC1 (stereo unspecified)	SMARCA2 act 11.6 (no result: SR-BI HDL uptake, SR-BI uptake up) | SMARCA2 act conf inactive | GAL4-VP16 Luc inactive
CC(=O)Nc1ccc2c(c1)-c1ccc(F)cc1C2	none (no result: CR mimetic SO, Hep lipid drop, AHR activator)
CCCC(C)NC(=O)CN(Cc1ccco1)S(=O)(=O)c1ccccc1 (stereo unspecified)	SMARCA2 act 15 (no result: Hep lipid drop) | SMARCA2 act conf inactive | GAL4-VP16 Luc inactive
COC(=O)c1ccc2nc(-c3cccc(Cl)c3)c(Cc3cccc(Cl)c3)n2c1	none (no result: SR-BI HDL uptake, CR mimetic SO, Hep lipid drop, AHR activator, SR-BI uptake up)
Cc1ccc(C)c(C(=O)COC(=O)c2cccc(N3C(=O)c4c(C)nc5ccccc5c4C3=O)c2)c1	SMARCA2 act 14 | SMARCA2 act conf inactive | GAL4-VP16 Luc inactive
COC(=O)[C@]12C[C@H](CC(=O)N3CCCC3)C(=O)N(Cc3ccccc3)C1=C[C@H](C1CCCC1)O[C@@H]2C	none (no result: SR-BI HDL uptake, CR mimetic SO, Hep lipid drop, AHR activator, SR-BI uptake up)
O=C(Nc1nc2c(F)cc(F)cc2s1)c1ccccn1	SMARCA2 act 11.4 | SMARCA2 act conf inactive | GAL4-VP16 Luc 19.6
COc1ccc(CNc2nc3ccccc3n2C)c(OC)c1	SMARCA2 act 8.0 | SMARCA2 act conf 10.3 | GAL4-VP16 Luc 10.3

Bioassay records from PubChem.
